{"source": "paper PMC4911243", "about": "(Cancer research, 2016)", "key": {"[1]": {"assay": "Plasma pharmacokinetic profile in mice", "format": "in vivo, male C57 BL/6 mice", "settings": "for signal in plasma: after IMR-1 i.v. 2 mg/kg and i.p. 100 mg/kg, any time point", "outline": "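Male C57BL/6 mice received a single test compound dose, either 2 mg/kg i.v. or 100 mg/kg i.p. Plasma was analysed by mass spectrometry (m/z) for parent and acid metabolite. Metabolite PK parameters (Tmax, T1/2, CL, Vss) were calculated on the parent dose. Clearance was referenced to 90 mL/min/kg liver blood flow, and Vss to 0.7 L/kg total body water.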"}, "Notch1 (NICD)": {"target": "Notch1 (NICD) (Homo sapiens, UniProt P46531)", "sequence (P46531 1754-2555 limits assumed)": "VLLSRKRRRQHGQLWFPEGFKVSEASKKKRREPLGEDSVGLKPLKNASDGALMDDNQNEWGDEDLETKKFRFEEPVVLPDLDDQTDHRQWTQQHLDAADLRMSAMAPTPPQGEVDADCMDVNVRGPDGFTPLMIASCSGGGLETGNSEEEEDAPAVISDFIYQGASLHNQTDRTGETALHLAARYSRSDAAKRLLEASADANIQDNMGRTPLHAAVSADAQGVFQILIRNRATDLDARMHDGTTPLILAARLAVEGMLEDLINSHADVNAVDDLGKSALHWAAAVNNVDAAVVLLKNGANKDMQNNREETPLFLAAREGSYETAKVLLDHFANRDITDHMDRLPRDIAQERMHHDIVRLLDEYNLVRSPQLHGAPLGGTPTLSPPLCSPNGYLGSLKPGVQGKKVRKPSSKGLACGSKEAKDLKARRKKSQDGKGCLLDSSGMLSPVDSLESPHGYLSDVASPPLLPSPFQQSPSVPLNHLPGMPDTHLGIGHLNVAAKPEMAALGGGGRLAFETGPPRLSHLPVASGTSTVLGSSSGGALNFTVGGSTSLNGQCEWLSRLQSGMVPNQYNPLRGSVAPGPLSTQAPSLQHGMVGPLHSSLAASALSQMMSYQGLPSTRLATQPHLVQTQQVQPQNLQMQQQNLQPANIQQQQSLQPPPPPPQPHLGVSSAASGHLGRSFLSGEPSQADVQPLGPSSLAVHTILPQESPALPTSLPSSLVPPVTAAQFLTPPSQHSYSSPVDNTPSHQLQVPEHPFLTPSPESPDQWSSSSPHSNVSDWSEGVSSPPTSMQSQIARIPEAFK", "assay": "Surface plasmon resonance, binding to NICD", "settings": "for mode of binding to Notch1: SPR sensorgrams, dissociation to baseline; for Kd: SPR, equilibrium approach, 1:1 binding model, wild type NICD", "outline": "(§1)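 NICD (wild type or point mutant) was amine-coupled to a CM5 chip. Runs were on a Biacore T200 at 25 °C in 10 mM PBS pH 7.5 with 5% DMSO as running buffer. Signals were corrected against a DMSO control. Dissociation was followed under buffer flow. KD came from equilibrium response (Req) versus test compound concentration, fitted to a 1:1 binding model.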"}, "[2]": {"test_system": "NICD in OE33 and 786-0 cells", "assay": "Western analysis of NICD levels", "format": "cell-based, human", "settings": "Western analysis of lysates from ChIP assay cells", "outline": "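Lysates came from the same treated OE33 and 786-0 cells used for ChIP (DAPT 15 μM, test compound 25 μM, or DMSO). Western blots were probed with anti-Notch1, anti-cleaved Notch1 (Val1744) and anti-GAPDH antibodies.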"}, "[3]": {"test_system": "OE19 human esophageal adenocarcinoma cells", "assay": "OE19 xenograft model in nude mouse", "format": "in vivo", "settings": "15 mg/kg", "outline": "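Nude mice received 5 × 10^6 OE19 cells in the flank, and tumors developed over 4 weeks. Mice were treated with test compound at 15 mg/kg or DMSO control. Tumor establishment and body weight were monitored through treatment.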"}, "[4]": {"test_system": "patient-derived esophageal adenocarcinoma xenograft (EAC29 and EAC47)", "assay": "Patient-derived esophageal adenocarcinoma xenograft", "format": "in vivo", "outline": "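Patient-derived esophageal adenocarcinoma tumors were grown in NSG mice to 200 mm3 before treatment began. Mice then received daily i.p. doses of test compound (15 mg/kg), comparator inhibitor (20 mg/kg) or DMSO vehicle. After 24 days, tumors were harvested. Notch target gene transcription was measured by RT-qPCR (TaqMan) and normalized to TBP and HPRT.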"}, "NICD R2061A": {"target": "NICD R2061A (Homo sapiens, UniProt P46531, R2060A)", "sequence (P46531 1754-2555 R2060A)": "as the sequence (P46531 1754-2555 limits assumed) above, with R307A counted along it", "assay": "Surface plasmon resonance, binding to mutated NICD", "settings": "SPR", "outline": "as §1"}, "[5]": {"test_system": "Notch-independent cell lines (refractory to DAPT)", "assay": "Colony formation assay, Notch-independent cell lines", "format": "cell-based, human", "settings": "cells refractory to DAPT"}, "[6]": {"target": "Notch ternary complex (CSL, Notch1, Maml1 on DNA) (Homo sapiens, UniProt P46531)", "sequence (P46531 1754-2555 limits assumed)": "as the sequence (P46531 1754-2555 limits assumed) above", "sequence (Q06330 whole entry partner)": "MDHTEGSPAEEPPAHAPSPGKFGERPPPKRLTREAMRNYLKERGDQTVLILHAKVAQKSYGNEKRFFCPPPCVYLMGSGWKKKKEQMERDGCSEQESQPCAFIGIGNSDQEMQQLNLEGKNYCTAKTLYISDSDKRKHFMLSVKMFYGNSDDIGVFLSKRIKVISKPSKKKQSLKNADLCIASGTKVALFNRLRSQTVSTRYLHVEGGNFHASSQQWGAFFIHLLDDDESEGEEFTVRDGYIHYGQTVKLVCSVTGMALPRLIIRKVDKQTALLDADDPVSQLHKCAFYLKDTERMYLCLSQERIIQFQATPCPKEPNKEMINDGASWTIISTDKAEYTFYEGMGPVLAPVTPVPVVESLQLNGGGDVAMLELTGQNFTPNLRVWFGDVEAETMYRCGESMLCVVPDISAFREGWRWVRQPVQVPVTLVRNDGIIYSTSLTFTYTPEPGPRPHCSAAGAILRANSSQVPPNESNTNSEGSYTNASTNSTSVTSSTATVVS", "assay": "in vitro Notch ternary complex", "format": "biochemical", "settings": "for IC50: in vitro NTC assay, dose-response"}, "NICD R2105A": {"target": "NICD R2105A (Homo sapiens, UniProt P46531, R2104A)", "sequence (P46531 1754-2555 R2104A)": "as the sequence (P46531 1754-2555 limits assumed) above, with R351A counted along it", "assay": "Surface plasmon resonance, binding to mutated NICD", "settings": "SPR, R2105 substituted by alanine", "outline": "as §1"}, "NICD R2096A": {"target": "NICD R2096A (Homo sapiens, UniProt P46531, R2095A)", "sequence (P46531 1754-2555 R2095A)": "as the sequence (P46531 1754-2555 limits assumed) above, with R342A counted along it", "assay": "Surface plasmon resonance, binding to mutated NICD", "settings": "SPR, R2096 substituted by alanine", "outline": "as §1"}, "[7]": {"test_system": "HES1 promoter occupancy in OE33 and 786-0 cells", "assay": "ChIP assay on the HES1 promoter", "format": "cell-based, human", "settings": "DAPT 15 μM, IMR-1 25 μM", "outline": "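OE33 and 786-0 cells were exposed to DAPT, test compound or DMSO vehicle. Chromatin immunoprecipitation used the indicated antibodies against NTC components, and HES1 promoter occupancy was assessed.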"}, "D. rerio (zebrafish)": {"test_system": "D. rerio (zebrafish)", "assay": "Somite formation in zebrafish embryos", "format": "in vivo", "settings": "embryos soaked in 40 μM IMR-1", "outline": "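Zebrafish embryos were exposed to test compound at 8 hpf and examined at 13 hpf in coronal view for somites. Controls were untreated, DMSO vehicle, and 100 pg human Notch1 intracellular domain mRNA-injected embryos. The percentage of embryos with somites was scored and compared by Fisher's exact test.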"}, "[8]": {"test_system": "Notch target genes (Hes-1, Hey-L) in OE33 and 786-0 cells", "assay": "RT-qPCR analysis of Notch target genes", "format": "cell-based, human", "outline": "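OE33 and 786-0 cells were treated, then Hes-1 and Hey-L were measured by reverse transcription and TaqMan qPCR. Values were normalized to TBP and HPRT and expressed relative to vehicle (DMSO) control set to 1.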"}, "NICD R2071A": {"target": "NICD R2071A (Homo sapiens, UniProt P46531, R2070A)", "sequence (P46531 1754-2555 R2070A)": "as the sequence (P46531 1754-2555 limits assumed) above, with R317A counted along it", "assay": "Surface plasmon resonance, binding to mutated NICD", "settings": "SPR", "outline": "as §1"}, "[9]": {"settings": "IMR-1A after IMR-1 i.p. 100 mg/kg, mice plasma"}}}
{"molecule": "IMR-1", "values": [{"measurement": "signal in plasma", "setting": "[1]", "value": "no signal was detected"}, {"measurement": "clinical signs", "setting": "[1]; single i.v. 2 mg/kg and i.p. 100 mg/kg, through last sample withdrawal", "value": "did not induce any clinical signs"}, {"measurement": "mode of binding to Notch1", "setting": "Notch1 (NICD)", "value": "non-covalent, reversible binding"}, {"measurement": "Kd", "setting": "Notch1 (NICD)", "value": "11 ± 3", "unit": "µM"}, {"measurement": "levels of NICD in cells", "setting": "[2]", "value": "does not change"}, {"measurement": "adverse effects", "setting": "[3]", "value": "no observable adverse effects"}, {"measurement": "tumor establishment", "setting": "[3]; nude mouse, OE19 cells, 4 weeks", "value": "readily blocks tumor establishment"}, {"measurement": "body weight", "setting": "[3]; throughout the treatment course", "value": "remained constant"}, {"measurement": "expression level of Notch target genes (Hes1, HeyL, Notch3) in excised tumors", "setting": "[4]; after 24 days of treatment, both PDX models", "value": "dramatically reduced"}, {"measurement": "weight loss or visible signs of adverse effects", "setting": "[4]; daily i.p. 15 mg/kg", "value": "without any significant weight loss or other visible signs of adverse effects"}, {"measurement": "PDX tumor growth", "setting": "[4]; daily i.p., IMR-1 15 mg/kg or DAPT 20 mg/kg, 24 days, vs DMSO", "value": "significantly abrogated growth"}, {"measurement": "general toxicity upon in vivo treatment", "setting": "[4]; in vivo treatment, summary statement", "value": "no general toxicity was observed"}, {"measurement": "Kd", "setting": "NICD R2061A; NICD R2061A", "value": 35.6, "unit": "µM"}, {"measurement": "decrease in affinity relative to wild type NICD", "setting": "NICD R2061A; R2061 replaced with alanine", "value": "approximately 5 fold"}, {"measurement": "colony formation", "setting": "[5]", "value": "equally resistant"}, {"measurement": "IC50", "setting": "[6]", "value": 26, "unit": "µM"}, {"measurement": "effect of mutation on affinity", "setting": "NICD R2105A", "value": "No effect"}, {"measurement": "effect of mutation on affinity", "setting": "NICD R2096A", "value": "No effect"}, {"measurement": "occupancy of Maml1 on the HES1 promoter", "setting": "[7]", "value": "decreased the occupancy"}, {"measurement": "occupancy of Notch1 on the HES1 promoter", "setting": "[7]", "value": "did not affect the occupancy"}, {"measurement": "embryos with disruption of somite formation", "setting": "D. rerio (zebrafish)", "value": 69.7, "unit": "%"}, {"measurement": "Notch target gene transcription", "setting": "[8]; Hes-1, Hey-L, OE33 and 786-0", "value": "dose-dependent decrease"}, {"measurement": "transcription of the housekeeping gene HPRT", "setting": "[8]; treated cells", "value": "unaltered"}, {"measurement": "Kd", "setting": "NICD R2071A; NICD R2071A", "value": 38.7, "unit": "µM"}, {"measurement": "decrease in affinity relative to wild type NICD", "setting": "NICD R2071A; R2071 replaced with alanine", "value": "approximately 5 fold"}]}
{"molecule": "COc1cc(/C=C2/SC(=S)NC2=O)ccc1OCC(=O)O", "note": "[IMR-1A]", "values": [{"measurement": "T1/2", "setting": "[1]; [9]", "value": 6.16, "unit": "h"}, {"measurement": "Tmax", "setting": "[1]; [9]", "value": 0.50, "unit": "h"}, {"measurement": "Vss relative to normal volume of total body water (0.7 L/kg)", "setting": "[1]; IMR-1A after IMR-1 i.v. 2 mg/kg", "value": "~ 4 fold"}, {"measurement": "T1/2", "setting": "[1]; IMR-1A after IMR-1 i.v. 2 mg/kg, mice plasma", "value": 2.22, "unit": "h"}, {"measurement": "CL", "setting": "[1]; IMR-1A after IMR-1 i.v. 2 mg/kg, mice plasma, 2 mg/kg", "value": 7, "unit": "mL/min/kg"}, {"measurement": "time up to which plasma concentrations were quantifiable", "setting": "[1]; after IMR-1 i.p. 100 mg/kg", "value": "up to 24 h"}, {"measurement": "signal in plasma", "setting": "[1]", "value": "present"}, {"measurement": "mode of binding to Notch1", "setting": "Notch1 (NICD)", "value": "non-covalent, reversible binding"}, {"measurement": "Kd", "setting": "Notch1 (NICD)", "value": "2.9 ± 0.6", "unit": "µM"}, {"measurement": "increase in potency with respect to IMR-1", "setting": "[6]; in vitro NTC assay IC50", "value": 50, "unit": "fold"}, {"measurement": "IC50", "setting": "[6]", "value": 0.5, "unit": "µM"}]}
{"molecule": "C[C@H](NC(=O)Cc1cc(F)cc(F)c1)C(=O)N[C@H](C(=O)OC(C)(C)C)c1ccccc1", "note": "[DAPT, reference compound]", "values": [{"measurement": "colony formation", "setting": "[5]", "value": "refractory"}, {"measurement": "occupancy of Maml1 on the HES1 promoter", "setting": "[7]", "value": "decreased the occupancy"}, {"measurement": "occupancy of Notch1 on the HES1 promoter", "setting": "[7]", "value": "decreased the occupancy"}]}
